For orientation: IC50 means the concentration at which inhibition is half-maximal. As a reminder, the ED50 is the midpoint of the dose-response relation. Read a low ED50 as greater potency. As a reminder, the bioavailability is dose-corrected exposure relative to a reference, in per cent. A low value points to poor availability.

Bounds are passed on as bounds.

For one series, the system named is Plasmodium falciparum. Put plainly: Antiplasmodial activity against Plasmodium falciparum Nigeria infected in human erythrocytes assessed as incorporation of [3H]hypoxanthine after 48 hrs. The series is classed as functional, organism-based. The essentials:
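Nigerian-strain P. falciparum-infected erythrocytes at 1.5% final hematocrit and 0.6% parasitemia, grown in Hepes-buffered RPMI 1640 with 10% AB human serum. Drugs dissolved in DMSO, final DMSO ≤0.25%. Modified Desjardins test: [³H]hypoxanthine incorporation measured after 48 h drug contact. IC₅₀ is the concentration giving 50% growth inhibition. Two independent experiments.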

A short description of series [1]: Therapeutic index, ratio of ED50 for human Jurkat cells to IC50 for Plasmodium falciparum Nigeria infected in human erythrocytes. It counts as cell-based.
Another series has as its system Jurkat. Put plainly: Cytotoxicity against human Jurkat cells after 24 hrs by [3H]thymidine incorporation assay. It counts as cell-based. The essentials: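 Human Jurkat lymphoblasts exposed to compounds for 24 h, then [³H]thymidine added to gauge viability. Values are means of two independent experiments run in duplicate, differing by less than 40%.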
In general terms: Incorporation of labelled thymidine or its analogues reports DNA synthesis.

Series [2] has as its system Plasmodium vinckei petteri. Put plainly: Antimalarial activity against Plasmodium vinckei petteri 279BY infected in Swiss mouse administered as ip qd for 4 days measured on day 5. The series is classed as functional. The essentials:
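Female Swiss mice infected intravenously with 10⁷ P. vinckei petteri 279BY parasites (parasitemia 0.5−1% on day 1). Compounds in DMSO, 0.9% NaCl or intralipid/DMSO (90/10) given ip once daily on days 1−4 postinfection. Parasitemia read on day 5. ED₅₀ is the dose giving 50% parasitemia inhibition, determined only when parasitemia fell by at least 85%. Three mice per dose.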

Another series has as its system Mus musculus. Description: Toxicity in ip dosed Swiss mouse administered for 4 days measured on day 5. The series is classed as organism-based. Particulars: in vivo, 96 h.
A short description of series [3]: Oral bioavailability in Sprague-Dawley rat at 12 mg/kg. It counts as ADME, organism-based. Particulars: in vivo.

On to `COCCc1sc[n+](CCCc2cn(CCc3sc[n+](Cc4ccccc4)c3C)nn2)c1C`, for which, in the series with Plasmodium falciparum, the IC50 amounted to 7000 nM.

Turning to `Cc1c(CCOCc2cn(CCc3sc[n+](Cc4ccccc4)c3C)nn2)sc[n+]1Cc1ccccc1`, the concentration for half-maximal inhibition (IC50) in the series with Plasmodium falciparum came to 640 nM.

Take `COCCc1sc[n+](CCCCCn2cc(CCC[n+]3csc(CCOC)c3C)nn2)c1C`: the IC50 in the series on Plasmodium falciparum came out at 1200 nM.

With `Cc1c(CCO)sc[n+]1CCCCCCCCCCCC[n+]1csc(CCO)c1C.[Br-].[Br-]` [ALBITIAZOLIUM BROMIDE], the selectivity ratio in series [1] was found to be 150000. For the same molecule, it took 347000 nM to reach half-maximal inhibition in the series on Jurkat (IC50). This molecule also yielded an ED50 in series [2] of 0.2 mg/kg.

`COCCc1sc[n+](CCCCc2ccc3ccc(CCCC[n+]4csc(CCOC)c4C)cc3c2)c1C.[Cl-].[Cl-]`: the selectivity ratio in series [1] came out at 170000. In addition, the results for the IC50 in the series with Jurkat and in the series on Plasmodium falciparum were 465000 nM and 6.3 nM, respectively. Also, the ED50 in series [2] worked out at 0.5 mg/kg.

In the case of `Cc1c(CCO)sc[n+]1CCCCc1ccc(CCCC[n+]2csc(CCO)c2C)s1.[Cl-].[Cl-]`, the ED50 in series [2] is over 0.6 mg/kg. Also, the IC50 with Plasmodium falciparum was 16.5 nM.

Take `Cc1c(CCO)sc[n+]1CCCCc1ccc(CCCC[n+]2csc(CCO)c2C)c2ccccc12.[Cl-].[Cl-]`: the ED50 in series [2] was over 0.6 mg/kg. Further, in the series on Plasmodium falciparum, the 50% inhibitory concentration (IC50) was 6.7 nM.

With `Cc1c(CCO)sc[n+]1CC#Cc1ccc(C#CC[n+]2csc(CCO)c2C)cc1`, the IC50 in the series on Plasmodium falciparum was 1250 nM.

The molecule `COCCc1sc[n+](CCCCc2ccc(-c3ccc(CCCC[n+]4csc(CCOC)c4C)cc3)cc2)c1C.[Cl-].[Cl-]` gave an ED50 in series [2] of 0.7 mg/kg. In the series on Plasmodium falciparum, the IC50 is 2.5 nM.

The molecule `COCCc1sc[n+](CCCc2ccc(CCC[n+]3csc(CCOC)c3C)cc2)c1C.[Cl-].[Cl-]` showed an ED50 in series [2] of over 1 mg/kg. Also, in the series with Plasmodium falciparum, the IC50 worked out at 36.5 nM.

Turning to `Cc1c(CCO)sc[n+]1CCCCc1ccc(CCCC[n+]2csc(CCO)c2C)cc1.[Cl-].[Cl-]`, the 50% effect level in series [2] (ED50) was put at a dose of 1.2 mg/kg. Also, in the series with Plasmodium falciparum, the IC50 was 20.5 nM.

For `COCCc1sc[n+](CCOc2ccc(-c3ccc(OCC[n+]4csc(CCOC)c4C)cc3)cc2)c1C.[Br-].[Br-]`, in series [2], the ED50 was over 0.6 mg/kg. The IC50 in the series on Plasmodium falciparum stood at 18.5 nM.

For `COCCc1sc[n+](CCCc2cn(CCc3sc[n+](C)c3C)nn2)c1C`, the IC50 in the series on Plasmodium falciparum was 8200 nM.

Turning to `COCCc1sc[n+](CCCCc2ccc(CCCC[n+]3csc(CCOC)c3C)c3ccccc23)c1C.[Cl-].[Cl-]`, in series [2], the ED50 is over 0.6 mg/kg. Further, the IC50 in the series with Plasmodium falciparum is 2.1 nM.

Molecule `Cc1c(CCO)sc[n+]1CCOc1ccc(Cc2ccc(OCC[n+]3csc(CCO)c3C)cc2)cc1.[Cl-].[Cl-]` came in with a median effective dose (ED50) in series [2] of over 1 mg/kg. In addition, the IC50 in the series with Plasmodium falciparum came to 22 nM.

As to `Cc1c(CCOCCCCCCOCCc2sc[n+](Cc3ccccc3)c2C)sc[n+]1Cc1ccccc1`, the IC50 with Plasmodium falciparum was determined as 15 nM.

`COCCc1sc[n+](Cc2ccc(OCCCCCOc3ccc(C[n+]4csc(CCOC)c4C)cc3)cc2)c1C.[Cl-].[Cl-]` came in with an ED50 in series [2] of over 0.4 mg/kg. Moreover, the IC50 in the series with Plasmodium falciparum is 313 nM.

On to `Cc1c(CCOCc2cn(CCc3sc[n+](C)c3C)nn2)sc[n+]1C`, for which the IC50 in the series with Plasmodium falciparum came to 10000 nM.

On to `COCCc1sc[n+](CC#Cc2ccc(C#CC[n+]3csc(CCOC)c3C)cc2)c1C`, for which, in the series on Plasmodium falciparum, the IC50 was 420 nM.

On to `Cc1c(CCO)sc[n+]1CCC#Cc1ccc(C#CCC[n+]2csc(CCO)c2C)cc1`, for which, in the series on Plasmodium falciparum, the IC50 amounted to 173 nM.

Turning to `Cc1c(CCOCCCCCCOCCc2sc[n+](C)c2C)sc[n+]1C`, the IC50 with Plasmodium falciparum was 120 nM.

Turning to `COCCc1sc[n+](CCCCc2ccc(CCCC[n+]3csc(CCOC)c3C)cc2)c1C.[Cl-].[Cl-]`, the Activity entry in the series on Mus musculus is recorded as “Non-toxic”. Further, it took a dose of 0.13 mg/kg to reach the 50% effect level in series [2] (ED50). Also, the IC50 in the series on Plasmodium falciparum stood at 8.3 nM.

In the case of `C/C(=C1\CCOC(=O)S1)N(C=O)CCCCCCCCCCCCN(C=O)/C(C)=C1\CCOC(=O)S1`, in series [3], the bioavailability was found to be 15%.

As for `COCCc1sc[n+](CCOc2ccc(Cc3ccc(OCC[n+]4csc(CCOC)c4C)cc3)cc2)c1C.[Cl-].[Cl-]`, the ED50 in series [2] is over 1 mg/kg. In addition, the IC50 with Plasmodium falciparum is 22.5 nM.

As for `COCCc1sc[n+](CCOc2ccc(C(=O)c3ccc(OCC[n+]4csc(CCOC)c4C)cc3)cc2)c1C.[Cl-].[Cl-]`, the Activity entry with Mus musculus is on record as “Non-toxic”. The molecule further gave an ED50 in series [2] of over 2 mg/kg. For the same molecule, in the series with Plasmodium falciparum, the IC50 was 80 nM.

`COCCc1sc[n+](CCCCc2ccc(CCCC[n+]3csc(CCOC)c3C)s2)c1C.[Cl-].[Cl-]`: the results for the IC50 in the series with Jurkat and in the series on Plasmodium falciparum were 63000 nM and 2.7 nM, respectively. This molecule had an ED50 in series [2] of 0.28 mg/kg.

`Cc1c(CCO)sc[n+]1CCCc1ccc(CCC[n+]2csc(CCO)c2C)cc1.[Cl-].[Cl-]` came in with a median effective dose (ED50) in series [2] of over 0.5 mg/kg. Also, the half-maximal inhibitory concentration (IC50) in the series on Plasmodium falciparum turned out to be 77.5 nM.

The molecule `COCCc1sc[n+](CCCCc2cccc(CCCC[n+]3csc(CCOC)c3C)c2)c1C.[Cl-].[Cl-]` yielded an ED50 in series [2] of over 1 mg/kg. The IC50 in the series with Plasmodium falciparum turned out to be 9 nM.

Values taken from ChEMBL document CHEMBL2311439, “New bis-thiazolium analogues as potential antimalarial agents: design, synthesis, and biological evaluation” (J Med Chem, 2013).
